# Measured values from ChEMBL document CHEMBL2057201, “New CD1d agonists: synthesis and biological activity of 6″-triazole-substituted α-galactosyl ceramides” (Bioorg Med Chem Lett, 2012).
# Calls of active or inactive are those of the source. The calls are words filed in the database; no cut-off is given here.
# Columns and labels:
# iNKT = assay: Immunomodulatory activity in mouse iNKT DN3A4-1.2 cells assessed as stimulation of IL2 production after 24 hrs by ELISA
# Mus musculus [1] = assay: Immunomodulatory activity in ip dosed C57BL/6 mouse assessed as stimulation of IL4 production after 2 hrs
# Mus musculus [2] = assay: Immunomodulatory activity in ip dosed C57BL/6 mouse assessed as stimulation of IL4 production after 2 hrs; assay type: functional, organism-based
# How it was run: (§1)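 C57BL/6 mice received the glycolipids by intraperitoneal injection. Cytokines were measured in serum: IL-4 at 2 h and IFN-γ at 24 h after injection.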
# Mus musculus [3] = assay: Immunomodulatory activity in ip dosed C57BL/6 mouse assessed as stimulation of IFNgamma production after 24 hrs
# Mus musculus [4] = assay: Immunomodulatory activity in ip dosed C57BL/6 mouse assessed as stimulation of IFNgamma production after 24 hrs; assay type: functional, organism-based
# How it was run: as §1
Compound,Activity (iNKT),Activity (Mus musculus [1]),Activity (Mus musculus [2]),Activity (Mus musculus [3]),Activity (Mus musculus [4])
CCCCCCCCCCCCCCCCCCCCCCCCCC(=O)N[C@@H](CO[C@H]1O[C@H](Cn2nncc2-c2ccccc2)[C@H](O)[C@H](O)[C@H]1O)[C@H](O)[C@H](O)CCCCCCCCCCCCCC,Active,Active,Active,–,–
CCCCCCCCCCCCCCCCCCCCCCCCCC(=O)N[C@@H](CO[C@H]1O[C@H](Cn2nnc(-c3ccccc3)c2-c2ccccc2)[C@H](O)[C@H](O)[C@H]1O)[C@H](O)[C@H](O)CCCCCCCCCCCCCC,Active,–,–,–,–
CCCCCCCCCCCCCCCCCCCCCCCCCC(=O)N[C@@H](CO[C@H]1O[C@H](Cn2cc(COCCOCCOCCOCCOCCOCCOCCOCCOC)nn2)[C@H](O)[C@H](O)[C@H]1O)[C@H](O)[C@H](O)CCCCCCCCCCCCCC,Active,Active,Active,Active,Active
CCCCCCCCCCCCCCCCCCCCCCCCCC(=O)N[C@@H](CO[C@H]1O[C@H](Cn2nnc3ccccc32)[C@H](O)[C@H](O)[C@H]1O)[C@H](O)[C@H](O)CCCCCCCCCCCCCC,Active,–,–,–,–
CCCCCCCCCCCCCCCCCCCCCCCCCC(=O)N[C@@H](CO[C@H]1O[C@H](CN=[N+]=[N-])[C@H](O)[C@H](O)[C@H]1O)[C@H](O)[C@H](O)CCCCCCCCCCCCCC,Active,–,–,Active,Active
CCCCCCCCCCCCCCCCCCCCCCCCCC(=O)N[C@@H](CO[C@H]1O[C@H](Cn2cc(-c3ccccc3)nn2)[C@H](O)[C@H](O)[C@H]1O)[C@H](O)[C@H](O)CCCCCCCCCCCCCC,Active,–,–,–,–
CCCCCCCCCCCCCCCCCCCCCCCCCC(=O)N[C@@H](CO[C@H]1O[C@H](Cn2cc(CCCCCCCCCCCC)nn2)[C@H](O)[C@H](O)[C@H]1O)[C@H](O)[C@H](O)CCCCCCCCCCCCCC,–,Active,Active,Active,Active
CCCCCCCCCCCCCCCCCCCCCCCCCC(=O)N[C@@H](CO[C@H]1O[C@H](Cn2cc(CCCCCCCC)nn2)[C@H](O)[C@H](O)[C@H]1O)[C@H](O)[C@H](O)CCCCCCCCCCCCCC,Active,Active,Active,Active,Active
